For test [1], the target named is T1, Adenosine receptor A1 (Homo sapiens) (UniProt P30542).
T1 sequence (whole entry): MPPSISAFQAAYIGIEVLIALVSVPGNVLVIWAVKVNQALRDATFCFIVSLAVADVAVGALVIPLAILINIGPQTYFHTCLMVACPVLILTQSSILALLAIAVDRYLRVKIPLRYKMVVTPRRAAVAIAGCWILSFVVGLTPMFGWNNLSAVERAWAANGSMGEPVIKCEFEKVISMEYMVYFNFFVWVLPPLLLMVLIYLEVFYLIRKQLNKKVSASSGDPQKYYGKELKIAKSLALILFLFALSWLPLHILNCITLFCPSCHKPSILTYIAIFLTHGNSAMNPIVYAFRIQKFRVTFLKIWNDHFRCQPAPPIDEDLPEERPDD
Put plainly: Allosteric enhancement of human adenosine A1 receptor expressed in CHO cells assessed as increase of CCPA Ki at 10 uM after 90 mins by [3H]DPCPX radioligand binding assay. Type of test: cell-based. A digest of the protocol:
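hA1CHO membranes (50 mM Tris-HCl, pH 7.4, adenosine deaminase-treated). [3H]DPCPX 1 nM competed by CCPA (0.01 nM–1 μM) with or without test compound at 10 μM. Triplicate, 90 min at 25 °C. Nonspecific binding taken with 1 μM DPCPX. Filtration, then scintillation counting. Ki by Cheng–Prusoff. Shift = Ki(CCPA)/Ki(CCPA+enhancer). Mean ± SEM, n=3.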

The target of test [2] is T1, Adenosine receptor A1 (Homo sapiens). The experiment in a line: Allosteric enhancement of human adenosine A1 receptor expressed in CHO cells assessed as increase of [3H]CCPA Bmax at 10 uM after 90 mins. Type of test: cell-based. A digest of the protocol:
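Saturation of [3H]CCPA (0.05–20 nM) on hA1CHO membranes in 50 mM Tris-HCl, pH 7.4, with or without compound at final 10 μM. Triplicate, 25 °C, 90 min. Nonspecific binding defined with 1 μM R-PIA. Filter-bound radioactivity counted. KD and Bmax fitted by weighted nonlinear least squares; Bmax shift versus control. Mean ± SEM, n=3.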

In test [3] the target is Adenosine receptor A2a (Homo sapiens) (UniProt P29274). The experiment in a line: Displacement of [3H]ZM 241385 from human adenosine A2A receptor expressed in CHO cells at 10 uM after 60 mins by scintillation counting. Format: cell-based. The method in brief: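 hA2ACHO membranes in 50 mM Tris HCl, 10 mM MgCl2, pH 7.4, 4 °C for 60 min. [3H]ZM 241385 given as 1 nM in methods and 2 nM in table footnote. Compound at 10 μM from 100-fold DMSO stock, 1% DMSO final. Nonspecific binding with 1 μM ZM 241385. Filtration and scintillation counting. Percent inhibition of control specific binding, ±SEM, n=3.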
On the technique in general: Loss of bound radioactivity is the signal in a displacement assay; it reports binding, not function.

Test [4] addresses T1, Adenosine receptor A1 (Homo sapiens). Put plainly: Allosteric enhancement of human adenosine A1 receptor expressed in CHO cells assessed as inhibition of CCPA-induced cAMP production at 100 nM after 10 mins. Format: functional, cell-based. A digest of the protocol:
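Intact hA1CHO cells (10⁶/mL) in phosphate buffer with adenosine deaminase 1.0 IU/mL and Ro 20-1724 0.5 mM, preincubated 10 min at 37 °C. Compound 100 nM plus CCPA 1 pM added for 10 min, then forskolin 1 μM for 5 min. Stopped with cold 6% TCA, ether-extracted. cAMP measured by [3H]-cAMP competition with adrenal binding protein (4 °C, 150 min). pmol/10⁶ cells, mean ± SEM of three.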

For test [5] the target is unchanged. Put plainly: Allosteric enhancement of human adenosine A1 receptor expressed in CHO cells assessed as inhibition of forskolin-induced cAMP production at 10 uM after 10 mins. Format: functional, cell-based. The method in brief: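 Whole hA1CHO cells (10⁶/mL) preincubated 10 min at 37 °C in phosphate buffer with adenosine deaminase (1.0 IU/mL) and Ro 20-1724 (0.5 mM). Compound alone at 10 μM for a further 10 min; forskolin 1 μM for 5 min. TCA stop, ether extraction, cAMP by [3H]-cAMP protein-binding competition assay. Expressed as pmol/10⁶ cells; mean ± SEM, three experiments.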

Test [6] shares this target. The experiment in a line: Displacement of [3H]DPCPX from human adenosine A1 receptor expressed in CHO cells at 10 uM after 120 mins by scintillation counting.
For test [7], the target named is T2, Adenosine receptor A3 (Homo sapiens) (UniProt P0DMS8).
T2 sequence (whole entry): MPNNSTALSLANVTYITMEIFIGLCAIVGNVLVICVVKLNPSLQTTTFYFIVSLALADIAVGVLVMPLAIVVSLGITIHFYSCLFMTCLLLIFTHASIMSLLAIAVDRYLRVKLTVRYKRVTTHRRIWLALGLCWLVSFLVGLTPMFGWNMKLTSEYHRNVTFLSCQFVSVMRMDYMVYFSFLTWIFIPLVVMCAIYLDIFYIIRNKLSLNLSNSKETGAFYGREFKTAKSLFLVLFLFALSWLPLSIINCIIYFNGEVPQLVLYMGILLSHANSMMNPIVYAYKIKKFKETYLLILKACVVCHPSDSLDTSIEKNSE
The experiment in a line: Displacement of [3H]MRE-3008-F20 from human adenosine A3 receptor expressed in CHO cells at 10 uM after 120 mins by scintillation counting.

Sequence of Adenosine receptor A2a (Homo sapiens) (P29274 whole entry): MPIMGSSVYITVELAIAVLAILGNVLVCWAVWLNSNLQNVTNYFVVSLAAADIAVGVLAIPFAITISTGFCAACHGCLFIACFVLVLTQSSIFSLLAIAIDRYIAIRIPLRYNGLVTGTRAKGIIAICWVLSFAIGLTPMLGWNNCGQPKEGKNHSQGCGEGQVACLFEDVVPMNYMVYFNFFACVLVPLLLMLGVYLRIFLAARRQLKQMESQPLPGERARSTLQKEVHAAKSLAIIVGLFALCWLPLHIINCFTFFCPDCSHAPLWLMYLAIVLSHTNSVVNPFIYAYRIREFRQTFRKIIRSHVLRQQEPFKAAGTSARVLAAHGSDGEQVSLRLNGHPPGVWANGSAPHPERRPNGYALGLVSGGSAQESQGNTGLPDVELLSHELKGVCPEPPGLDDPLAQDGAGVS

In the case of `Cn1c2c(c3cc(Cl)ccc31)CN(Cc1csc(N)c1C(=O)c1ccc(Cl)cc1)CC2`, the fold change (FC) in test [1] came to 2.6; in test [2], 2.8. Further, the inhibition (usually the change of the read-out against control, counted positive when it falls) in test [3] was 0%; in test [4], 28%; in test [5], 24%; in test [6] it was 1%; in test [7] it was 1%.

`Nc1scc(CN2CCc3ccccc3C2)c1C(=O)c1ccc(Cl)cc1`: the fold change (FC) in test [1] was determined as 4.1; in test [2], 4.6. In addition, the inhibition was found to be 3% in test [3]; 43% in test [4]; 41% in test [5]; 0% in test [6]; 1% in test [7].

Consider `Nc1scc(CN2CCN3c4ccc(Cl)cc4CC3C2)c1C(=O)c1ccc(Cl)cc1` (stereo not drawn), for which the fold change (FC) was determined as 1.1 in test [1] and 1.2 in test [2]. Also, the inhibition worked out at 4% in test [3]; 11% in test [4]; 7% in test [5]; 1% in test [6]; 1% in test [7].

For `CCN(CC)Cc1c(-c2ccccc2)sc(N)c1C(=O)c1ccc(Cl)cc1`, the fold change (FC) is 2.4 in test [1] and 2.8 in test [2]. Further, the inhibition worked out at 5% in test [3]; 27% in test [4]; 25% in test [5]; 1% in test [6]; 9% in test [7].

As to `CCCN(CCC)Cc1c(-c2ccccc2)sc(N)c1C(=O)c1ccc(Cl)cc1`, the figures for the fold change (FC) in test [1] and in test [2] were 2.5 and 3.1, respectively. For the same compound, the inhibition in test [3] is 1%; in test [4], 29%; in test [5], 28%; in test [6], 1%; in test [7], 11%.

Consider `Nc1scc(CSc2ccccc2)c1C(=O)c1ccc(Cl)cc1`, for which the values for the fold change (FC) in test [1] and in test [2] were 2 and 2.2, respectively. For the same compound, the inhibition in test [3] came to 1%; in test [4], 21%; in test [5] it was 18%; in test [6] it was 1%; in test [7], 5%.

With `CN(Cc1csc(N)c1C(=O)c1ccc(Cl)cc1)c1ccc(F)cc1`, the fold change (FC) turned out to be 3.4 in test [1] and 3.2 in test [2]. Besides, the inhibition in test [3] turned out to be 2%; in test [4], 26%; in test [5], 28%; in test [6], 3%; in test [7], 4%.

Take `CN(Cc1ccccc1)Cc1c(-c2ccccc2)sc(N)c1C(=O)c1ccc(Cl)cc1`: the fold change (FC) in test [1] and in test [2] was 1.1 throughout. The inhibition in test [3] is 3%; in test [4], 11%; in test [5], 4%; in test [6], 1%; in test [7], 6%.

`Nc1scc(CN2CCn3c(cc4ccccc43)C2)c1C(=O)c1ccc(Cl)cc1`: the fold change (FC) in test [1] was found to be 6.6; in test [2], 7.5. Moreover, the inhibition in test [3] worked out at 0%; in test [4], 62%; in test [5], 66%; in test [6] it was 3%; in test [7], 3%.

Take `CN(Cc1csc(N)c1C(=O)c1ccc(Cl)cc1)c1ccc(C(F)(F)F)cc1`: the fold change (FC) is 2.8 in test [1] and 3.2 in test [2]. The inhibition in test [3] stood at 0%; in test [4] it was 31%; in test [5], 29%; in test [6], 3%; in test [7], 4%.

For `Nc1scc(CN2CCn3c(cc4cc(F)ccc43)C2)c1C(=O)c1ccc(Cl)cc1`, the values for the fold change (FC) in test [1] and in test [2] were 7.2 and 8.2, respectively. For the same compound, the inhibition was 2% in test [3]; 65% in test [4]; 69% in test [5]; 0% in test [6]; 5% in test [7].

For `CC(C)N(Cc1csc(N)c1C(=O)c1ccc(Cl)cc1)C(C)C`, the fold change (FC) in test [1] and in test [2] was 1 throughout. Moreover, the inhibition was determined as 0% in test [3]; 14% in test [4]; 4% in test [5]; 1% in test [6]; 3% in test [7].

In the case of `Cc1ccc(OCc2csc(N)c2C(=O)c2ccc(Cl)cc2)cc1`, the fold change (FC) in test [1] is 1.4; in test [2] it was 1.3. Besides, the inhibition in test [3] came to 1%; in test [4], 16%; in test [5], 11%; in test [6] it was 5%; in test [7], 11%.

Turning to `Nc1scc(COc2ccccc2)c1C(=O)c1ccc(Cl)cc1`, the fold change (FC) in test [1] was 1.2; in test [2], 1.3. Also, the inhibition in test [3] stood at 0%; in test [4], 11%; in test [5], 9%; in test [6], 1%; in test [7] it was 2%.

As to `Nc1scc(COc2ccc(F)cc2)c1C(=O)c1ccc(Cl)cc1`, the fold change (FC) in test [1] and in test [2] was 1.2 throughout. Moreover, the inhibition was 1% in test [3]; 15% in test [4]; 10% in test [5]; 1% in test [6]; 8% in test [7].

With `Cc1cccc2c1OC1(CCN(Cc3csc(N)c3C(=O)c3ccc(Cl)cc3)CC1)O2`, the fold change (FC) in test [1] was 4.9; in test [2] it was 5. Further, the inhibition turned out to be 1% in test [3]; 47% in test [4]; 46% in test [5]; 2% in test [6]; 5% in test [7].

Turning to `Nc1scc(CN2CCc3[nH]c4ccccc4c3C2)c1C(=O)c1ccc(Cl)cc1`, the fold change (FC) in test [1] and in test [2] was 1 in each case. The inhibition in test [3] was 1%; in test [4] it was 11%; in test [5], 3%; in test [6], 0%; in test [7], 1%.

For the compound `CCN(Cc1csc(N)c1C(=O)c1ccc(Cl)cc1)c1ccccc1`, the fold change (FC) in test [1] was 1.9; in test [2], 2.3. Moreover, the inhibition in test [3] was 0%; in test [4], 18%; in test [5] it was 19%; in test [6], 0%; in test [7] it was 11%.

For the compound `CC(C)N(Cc1c(-c2ccccc2)sc(N)c1C(=O)c1ccc(Cl)cc1)C(C)C`, the fold change (FC) turned out to be 1.3 in test [1] and 1.2 in test [2]. Also, the inhibition is 6% in test [3]; 12% in test [4]; 9% in test [5]; 5% in test [6]; 11% in test [7].

For the origin of these results see ChEMBL document CHEMBL2417436, “Synthesis and biological effects of novel 2-amino-3-(4-chlorobenzoyl)-4-substituted thiophenes as allosteric enhancers of the A1 adenosine receptor” (Eur J Med Chem, 2013).
